# High-throughput results as filed in PubChem BioAssay.
# ATG4B inh: blocks human ATG4B protease cleavage of LC3 substrate; 0.51% of 340,000 active; AID 504462; ATG4B cleavage of LC3-PLA2, NBD-HPC fluorescence, 1 h; Q9Y4P1; inhibition, % at 8.33 µM; in the data active means inhibition above about 40%
# GRIN3A LBD mod: modulators (binders) of human NR3A ligand-binding domain; 2.5% of 340,000 active; NR3A LBD differential scanning fluorimetry, Tm shift; 0% = protein alone, 100% = glycine-bound protein; Tm shift relative to glycine control, % at 25 µM;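 active means melting temperature shift of at least 10% of the positive control shift, at one fixed dose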
# NadD block: inhibitors of Staphylococcus aureus NadD | purified NadD enzyme, colorimetric absorbance read-out | inhibition, % at 20 µM | 0.78% of 360,000 active; in the data active means inhibition above about 26%
# SENP1 FRET inh: inhibitors of human SENP1 SUMO protease catalytic domain; 0.21% of 360,000 active; Q9P0U3; recombinant SENP1 catalytic domain, CyPet-SUMO1-YPet FRET cleavage; AID 624204; inhibition, % at 10 µM;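 active means inhibition at least 30% at 10 µM, raw YFP signal under a set limit, fluorescence ratio 0.5 to 1.5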;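 further: 0% = enzyme with DMSO and 100% = no enzyme wells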
# Target sequence (Q9P0U3 419-644 limits assumed): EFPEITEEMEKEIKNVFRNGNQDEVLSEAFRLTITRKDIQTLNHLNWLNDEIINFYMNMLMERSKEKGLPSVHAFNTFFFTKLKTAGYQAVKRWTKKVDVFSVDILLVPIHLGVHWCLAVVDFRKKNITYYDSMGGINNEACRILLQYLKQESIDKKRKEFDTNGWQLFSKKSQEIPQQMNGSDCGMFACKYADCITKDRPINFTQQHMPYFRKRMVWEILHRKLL
#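 Compound: 10 µM single point, 0.5% DMSO; Test system: hSENP1 catalytic domain, recombinant; Timing: 50 min reaction at room temperature; Technique: FRET, CFP and YFP emission; Control set: no-enzyme wells low, DMSO-plus-enzyme wells high control.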
# UCH37 DUB inh: human UCH37 deubiquitinating enzyme inhibition; 0.33% of 330,000 active; inhibition, % (no concentration beside the values); purified proteasome/UCH37, Ub-AMC cleavage fluorescence; AID 588478; Q9Y5K5;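 active means mean inhibition over replicate wells above about 20%, limit read from the data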;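 further: 0% = compound-free wells with enzyme and 100% = wells lacking proteasome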
# Target sequence (Q9Y5K5 whole entry, looked up): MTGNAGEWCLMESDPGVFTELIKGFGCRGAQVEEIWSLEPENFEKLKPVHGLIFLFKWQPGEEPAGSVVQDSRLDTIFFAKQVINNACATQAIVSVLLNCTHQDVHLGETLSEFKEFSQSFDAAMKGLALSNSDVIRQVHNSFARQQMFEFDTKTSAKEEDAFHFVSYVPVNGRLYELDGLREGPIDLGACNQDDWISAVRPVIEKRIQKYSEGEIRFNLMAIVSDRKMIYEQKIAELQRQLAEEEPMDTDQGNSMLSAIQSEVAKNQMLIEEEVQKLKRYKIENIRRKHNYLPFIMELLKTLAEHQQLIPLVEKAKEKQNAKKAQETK
#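 Assay system: Proteasome-bound UCH37. Buffer or medium: pH 7.4 Tris-HCl (50 mM) with ovalbumin, ATP-MgCl2, DTT. Incubation: 30 min preincubation with enzyme, 25 min cleavage at room temperature. Measured by: fluorescence, ex 355 nm, em 460 nm. Read-out basis: percent inhibition. Control set: wells without proteasome as full block, compound-free enzyme plus substrate as uninhibited.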
# * = called active by the depositor; . = not tested or not shown. In the library only some 3.6% were active in any assay of this set; here they are far more common.
SMILES,ATG4B inh,GRIN3A LBD mod,NadD block,SENP1 FRET inh,UCH37 DUB inh
COc1ccc(N(CC(=O)Nc2ccc(F)c(Cl)c2)S(=O)(=O)c2c(C)noc2C)cc1,30,16*,-7,1,4
COc1ccc(C=NNc2nc(-c3ccc(Cl)cc3)cc(C(F)(F)F)n2)c(OC)c1,.,.,.,.,5
O=C(O)CCC(=NNc1ccc([N+](=O)[O-])cc1)c1ccccc1,.,.,.,.,10
CC(C)c1c(C(=O)N/N=C/c2ccc(C(F)(F)F)cc2)nnn1-c1nonc1N,10,28*,-2,-14,.
CC(=O)c1ccc(O)c(CC=C(C)C)c1,-4,-2,2,0,2
COc1cccc(NC(=O)Nc2cc(Cl)ccc2C)c1,-8,21*,-2,1,3
Cc1nn(CCCC(=O)Nc2sc3c(c2C#N)CCC3)c(C)c1[N+](=O)[O-],-4,0,-7,-2,8
COc1ccc(N=Cc2oc3ccc4ccccc4c3c2O)cc1,-12,15*,-2,-25,1
CCNC(=S)N(Cc1ccc(OC)cc1)C1CC(=O)N(c2ccc(OCC)cc2)C1=O (stereo not given),6,18*,-13,4,7
C/C(C=NNC(=O)c1ccncc1)=C\c1ccco1,.,.,.,.,23*
C#CCOCCOCCOCCNc1nc(N2CCN(C(=O)CCCCCCCCCCNC(=O)[C@H]([C@@H](C)CC)n3cc(CCCCCN)nn3)CC2)nc(N2CCN(C(=O)CCCCCCCCCCNC(=O)[C@@H]([C@H](C)O)n3cc(C)nn3)CC2)n1,16,17*,33*,0,2
O=C(NNC(=O)c1cc(-c2cccnc2)nc2ccccc12)Nc1ccc(Cl)cc1,-23,26*,-3,-13,-1
CC(C)S(=O)(=O)c1csc(NC(=O)Nc2ccc(Cl)cc2)c1,-10,33*,-2,0,4
O=C1C(=Cc2ccccn2)CCc2ccccc21,.,.,-6,1,.
O=[N+]([O-])c1cc(S(=O)(=O)Nc2ccccc2)ccc1N1CCN(c2ccccc2)CC1,-1,20*,13,0,1
O=C(NC(=S)Nc1ccc(Cc2ccncc2)cc1)c1ccccc1Cl,19,-1,6,2,2
NC(=O)CSc1nnc(COc2ccc3ccccc3c2)o1,2,3,0,1,2
COCCCn1c(O)c(/C=C2\N=C(C#N)C(=Nc3ccc(C)cc3)O2)sc1=S,0,-3,11,54*,.
O=C(Oc1ccc(C=NNC(=O)c2ccccc2F)cc1)c1ccccc1,.,.,.,.,0
O=C(Nc1ccc(Nc2ccccc2)cc1)c1c(Cl)cccc1Cl,10,-1,-5,0,3
COc1cc(/C=N/NC(=O)c2cc3ccccc3[nH]2)ccc1O,-20,34*,0,4,.
Cc1cc(-c2ccc(C=Nn3cnnc3)o2)ccc1Cl,.,.,.,.,4
CCn1c(N=Cc2ccc(OC)cc2O)nc2ccccc21,.,.,.,.,0
Cc1ccc(NC(=O)Nc2sc(=S)n(C)c2C)cc1,-10,12*,11,8,-3
O=C(CSc1nc2ccc(Cl)cc2[nH]1)NCCc1ccccc1,5,-7,0,1,3
SMILES,ATG4B inh,GRIN3A LBD mod,NadD block,SENP1 FRET inh,UCH37 DUB inh
CSc1ccccc1NC(=O)C(=O)c1c[nH]c2ccccc12,4,21*,-12,-1,4
Cc1nc(NN=Cc2ccc(O)cc2O)cc(N2CCOCC2)n1,.,.,.,.,9
O=C(CC1SC(=O)N(c2ccccc2)C1=O)Nc1ccc(Cl)cc1 (stereo not given),-1,22*,3,6,4
COc1cccc(C(=O)COC(=O)C(C)N2C(=O)c3ccccc3C2=O)c1 (stereo not given),2,14*,-8,5,2
COc1ccc2[nH]cc(CCNC(=S)NCCc3ccccc3)c2c1,-5,26*,-3,-3,1
CCC(C)c1ccc2oc(-c3ccc(NC(=O)Cn4cnc5c(=O)n(C)c(=O)n(C)c54)cc3)nc2c1 (stereo not given),-8,23*,-4,-5,-25
O=C(O)CC1SC(=NN=Cc2ccccc2)N(c2ccc(O)cc2)C1=O (stereo not given),.,.,.,.,4
Oc1ccc(C=NN2CCN(C3c4ccccc4-c4ccccc43)CC2)cc1,.,.,.,.,1
COc1ccc(S(=O)(=O)N2CCCCCC2)cc1N(C)S(=O)(=O)c1ccccc1,3,12*,-10,0,6
FC(F)(F)c1cnc(NNC(=S)Nc2ccc(Cl)cc2)c(Cl)c1,-2,18*,2,-1,3
CC(=NNC(=O)C(O)c1ccccc1)c1ccc(Br)s1 (stereo not given),.,.,.,.,3
O=c1cc(O)c2sc(Nc3ccc(F)c(Cl)c3)nc2[nH]1,11,6,12,-53,5
Cc1c(C(=O)Nc2cccc(C(F)(F)F)c2)oc2ccc(S(=O)(=O)N3CCOCC3)cc12,-5,25*,-8,0,2
CC(=NO)C(=O)NCc1ccccn1,.,.,.,.,0
COC(=O)C1=C(C)N(C)C(C)=C(C(=O)OC)C1c1ccsc1,-3,12*,-1,4,5
CC(=NN1CCN(c2ccccn2)CC1)c1cccc([N+](=O)[O-])c1,.,.,.,.,4
CC(C)CCCCCCNC(=S)Nc1ccc(S(=O)(=O)N2CCOCC2)cc1,1,27*,-7,1,0
N#CC1=C(c2ccccc2)/C(=C/c2ccccc2)OC1=O,-3,27*,0,2,.
Nc1nc(-c2ccccc2)ns1,3,13*,1,-2,.
COc1cccc(C=NNC(=O)CN(C)S(=O)(=O)c2ccccc2)c1OC,.,.,.,.,-7
COc1ccccc1-c1cc(C(=O)NN=Cc2cccs2)c2ccccc2n1,.,.,.,.,1
O=C(COc1ccccc1Cl)Nc1ccc(NC(=O)c2ccco2)cc1,4,15*,-2,2,-65
Cc1ccccc1CN1CCN(S(=O)(=O)c2ccc(F)cc2)CC1,-9,0,-5,1,2
CCOc1cc(C=NNC(=O)CCCC(=O)NC2CCCCC2)ccc1O,.,.,.,.,0
CCOc1ccccc1-n1c(C)nc2cc(C(=O)O)ccc21,2,-1,-3,-1,5
SMILES,ATG4B inh,GRIN3A LBD mod,NadD block,SENP1 FRET inh,UCH37 DUB inh
COc1cccc(S(=O)(=O)N2CCN(Cc3ccc4c(c3)OCO4)CC2)c1,2,14*,-6,1,2
O=c1c2ccccc2ncn1N=Cc1ccccc1,.,.,.,.,2
CCOC(=O)c1sc2nc3c(SCCC(=O)O)cc(C(=O)c4cc(OC)ccc4O)cn3c(=O)c2c1C,2,-2,43*,-38,6
C[C@H](CO)N1C[C@H](C)[C@@H](CN(C)S(=O)(=O)c2cccs2)Oc2ccc(NC(=O)Nc3ccccc3)cc2C1=O,-4,-6,7,0,5
COc1ccccc1N(C(=O)CNC(=O)c1ccco1)C(C(=O)NC1CCCC1)c1ccncc1 (stereo not given),12,1,-4,-1,5
Cc1ccc(NC(=S)NC(NC(=O)c2ccccc2)C(Cl)(Cl)Cl)c(C)c1 (stereo not given),22,15*,10,0,7
